Published values from different studies.
Compare with care: the assays were run in different laboratories.
Target: Serine/threonine-protein kinase TBK1 (TBK1, Homo sapiens, UniProt Q9UHD2)
Residues used in one study (Q9UHD2 1-729): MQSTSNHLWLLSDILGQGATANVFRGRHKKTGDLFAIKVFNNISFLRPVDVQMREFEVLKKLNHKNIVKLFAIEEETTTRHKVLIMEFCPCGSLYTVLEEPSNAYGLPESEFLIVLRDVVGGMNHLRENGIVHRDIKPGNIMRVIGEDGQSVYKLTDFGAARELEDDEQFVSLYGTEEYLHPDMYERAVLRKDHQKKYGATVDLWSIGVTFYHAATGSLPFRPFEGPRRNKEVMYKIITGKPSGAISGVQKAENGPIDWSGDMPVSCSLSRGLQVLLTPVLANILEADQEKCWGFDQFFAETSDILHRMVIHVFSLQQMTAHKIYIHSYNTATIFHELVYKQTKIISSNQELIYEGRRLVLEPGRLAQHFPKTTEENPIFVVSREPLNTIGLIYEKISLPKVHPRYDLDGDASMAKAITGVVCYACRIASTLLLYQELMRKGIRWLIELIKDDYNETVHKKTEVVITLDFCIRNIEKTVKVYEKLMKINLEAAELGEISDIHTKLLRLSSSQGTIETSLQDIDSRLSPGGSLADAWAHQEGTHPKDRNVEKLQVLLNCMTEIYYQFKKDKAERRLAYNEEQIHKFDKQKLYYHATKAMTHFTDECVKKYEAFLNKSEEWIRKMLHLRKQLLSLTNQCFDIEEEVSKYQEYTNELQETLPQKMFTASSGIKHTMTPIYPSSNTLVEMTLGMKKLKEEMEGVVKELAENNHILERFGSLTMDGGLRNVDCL

For c1cncc(-c2cccc(Nc3nccc(NC4CCCCC4)n3)c2)c1, the remaining binding was 62% (binding; competition with immobilised ligand; 10 µM).
O=C(c1ccc(Nc2ncc(Cl)c(-c3ccc(Cl)s3)n2)cc1)N1CCC(N2CCCC2)CC1 gave a remaining binding of 0% (binding; competition with immobilised ligand; 1 µM).
CN(c1nccc(-c2cnn3ncccc23)n1)C1CC1 has a remaining binding of 100% (binding; 1 µM).
For O=C(Nc1c[nH]nc1C(=O)NC1CCNCC1)c1cc(F)cc(F)c1, the remaining binding was 100% (binding; competition with immobilised ligand; 1 µM).
CN(C)c1nccc(-c2cnn3ncccc23)n1 gave a remaining binding of 82% (binding; 1 µM).
COc1cnc(Nc2cccc(S(N)(=O)=O)c2)nc1N1CCN(c2ccccc2)CC1 gave a remaining binding of 61% (binding; competition with immobilised ligand; 1 µM).
With C=CC(=O)N1CCC(C(=O)NCC(=O)N2CCN(c3nc(-c4cnc(N)nc4C(F)F)nc(N4CCOCC4)n3)CC2)CC1 the remaining binding was 91% (binding; competition with immobilised ligand; 1 µM).
CN(C)c1ncc(F)c(-c2cnn3ncccc23)n1 gave a remaining binding of 86% (binding; 1 µM).
The remaining binding of CNCc1ccccc1-c1csc([C@@H](C)Nc2nc(C)nc3cc(OC)c(OC)cc23)c1 is reported as 100% (cell-free assay; competition with immobilised ligand; 1 µM).
COc1ncc2cc3ccccc3nc2c1C#N has a remaining binding of 98% (cell-free assay; competition with immobilised ligand; 5 µM).
For O=C(Nc1ccc(Oc2ccc(F)cc2)cc1)N1CCc2ncccc2[C@H]1c1ccc(F)cc1, the remaining binding was 81% (cell-free assay; competition with immobilised ligand; 1 µM).
COc1ccnn2ncc(-c3ccnc(N(C)C)n3)c12 has a remaining binding of 68% (binding; 1 µM).
With O=C(NCCCN1CCOCC1)c1ccc(Nc2nccc(-c3cc4ccccc4s3)n2)cc1 the remaining binding was 70% (binding; competition with immobilised ligand; 1 µM).
For CS(=O)(=O)NCC[C@H](NC(=O)c1cncc2c1cnn2-c1ccc(F)cc1)c1ccnc(S(C)(=O)=O)c1, the remaining binding was 94% (cell-free assay; competition with immobilised ligand; 1 µM).
C[C@@H]1CCN(c2nccc(-c3cnn4ncccc34)n2)C1 has a remaining binding of 63% (binding; 1 µM).
The remaining binding of CS(=O)(=O)N1CCCC(NC(=O)[C@H](CCC2CCCCC2)NC(=O)c2ccc(CNC(=O)c3cnc4ccccn34)cc2)C1 (stereo partly drawn) is reported as 75% (cell-free assay; competition with immobilised ligand; 0.1 µM).
With O=C(c1ccc(Nc2ncc(Cl)c(-c3cc4ccccc4s3)n2)cc1)N1CCC(N2CCCC2)CC1 the remaining binding was 11% (binding; competition with immobilised ligand; 1 µM).
COc1ccc2c(c1)O[C@H](c1ccc(OC)c(OC)c1)C[C@@H]2NC(=O)C1(c2ccc3c(c2)OC(F)(F)O3)CC1 gave a remaining binding of 99% (cell-free assay; competition with immobilised ligand; 1 µM).
N[C@@H]1CCN(c2nccc(-c3cnn4ncccc34)n2)C1 gave a remaining binding of 97% (binding; 1 µM).
CNC(=O)[C@@H]1CC[C@@H](n2c(-c3ccc4cnccc4c3)nc3ccc(C(=O)NCc4cccc(C(N)=O)c4)cc32)C1 gave a remaining binding of 95% (binding; competition with immobilised ligand; 1 µM).
O=C(NC[C@@H]1[C@H]2CN(C(=O)OCc3cc(C(F)(F)F)cc(C(F)(F)F)c3)C[C@@H]12)c1ccc2[nH]nnc2c1 has a remaining binding of 100% (cell-free assay; competition with immobilised ligand; 1 µM).
